This note sets out measurements from ChEMBL document CHEMBL2021903, “3-Deoxy-3,4-dehydro analogs of XM462. Preparation and activity on sphingolipid metabolism and cell fate” (Bioorg Med Chem, 2012).

In test [1] the test system is HCT-116. The test is described as follows: Cytotoxicity against human HCT116 cells after 24 hrs by MTT assay. Conditions: HCT-116, 24 h, read-out: LD50 (the source's name). Format: functional. Summed up:
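Cells seeded at 10⁵ cells/mL; after 24 h medium replaced with fresh medium with or without test compounds across a concentration range. Viable cells counted by MTT after 24 h of treatment. LD₅₀ (µM) obtained by regression analysis of dose–response curves from two experiments with triplicates. HCT116 kept in low-glucose DMEM with 10% FBS at 37 °C, 5% CO2; cells used at about 80% confluence.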

Test [2] has as its system A549. The test is described as follows: Inhibition of SM synthase in human A549 cells using CerC6NBD as substrate preincubated for 24 hrs prior substrate addition measured after 3 hrs by HPLC-FD analysis. Format: cell-based.
The target of test [3] is T1, Sphingomyelin phosphodiesterase (Homo sapiens) (UniProt P17405).
T1 sequence (whole entry): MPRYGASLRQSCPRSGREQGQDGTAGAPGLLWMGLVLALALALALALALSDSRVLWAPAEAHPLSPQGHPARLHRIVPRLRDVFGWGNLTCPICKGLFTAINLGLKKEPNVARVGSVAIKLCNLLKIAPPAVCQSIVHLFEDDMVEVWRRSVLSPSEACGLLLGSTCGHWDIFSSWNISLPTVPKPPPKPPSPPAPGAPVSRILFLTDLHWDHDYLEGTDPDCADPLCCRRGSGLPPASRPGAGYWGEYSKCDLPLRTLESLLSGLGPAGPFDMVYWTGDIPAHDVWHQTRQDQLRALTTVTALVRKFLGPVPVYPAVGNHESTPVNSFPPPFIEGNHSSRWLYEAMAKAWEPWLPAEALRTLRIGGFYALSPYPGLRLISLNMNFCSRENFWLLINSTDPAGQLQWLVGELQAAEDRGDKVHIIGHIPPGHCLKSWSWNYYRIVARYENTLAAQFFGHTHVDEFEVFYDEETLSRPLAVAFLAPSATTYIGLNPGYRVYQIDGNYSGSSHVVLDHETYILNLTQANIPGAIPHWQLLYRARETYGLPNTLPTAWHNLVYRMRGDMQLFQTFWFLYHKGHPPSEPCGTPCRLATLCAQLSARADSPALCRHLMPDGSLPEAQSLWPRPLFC
The test is described as follows: Inhibition of human aSMase using 6-hexadecanoylamino-4-methylumbelliferylphosphorylcholine as substrate at 100 uM preincubated for 30 mins prior substrate addition measured after 2 hrs by spectrophotometry.

Test [4] has as its target T2, Acid ceramidase (Homo sapiens, UniProt Q13510).
T2 sequence (Q13510 whole entry): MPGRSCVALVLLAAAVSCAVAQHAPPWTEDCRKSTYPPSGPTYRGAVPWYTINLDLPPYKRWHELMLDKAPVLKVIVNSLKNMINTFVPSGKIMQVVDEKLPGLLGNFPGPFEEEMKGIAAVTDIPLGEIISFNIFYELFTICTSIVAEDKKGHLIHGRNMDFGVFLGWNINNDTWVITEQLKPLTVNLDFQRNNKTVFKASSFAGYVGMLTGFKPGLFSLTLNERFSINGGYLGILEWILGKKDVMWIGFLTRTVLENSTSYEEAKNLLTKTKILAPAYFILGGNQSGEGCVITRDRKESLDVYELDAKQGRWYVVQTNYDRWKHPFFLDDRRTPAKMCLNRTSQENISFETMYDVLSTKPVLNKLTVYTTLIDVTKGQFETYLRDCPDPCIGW
The test is described as follows: Inhibition of aCDase in Moh.pAS AcCer10X cells using RBM14C12 as substrate after 1 hr by HPLC-FD analysis. Format: cell-based.

For test [5], the target named is Neutral ceramidase (Homo sapiens) (UniProt Q9NR71). As to the kind of experiment: Inhibition of nCDase in Moh.pAS cells using CerC12NBD as substrate after 1 hr by HPLC-FD analysis. Format: cell-based. In a few lines: (§1)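 Moh. pAS cells transfected to overexpress neutral ceramidase. Lysates (sonicated in 1 mM Tris–HCl, 0.1 mM EDTA, pH 7.5) incubated 1 h, 37 °C, with 5 µM CerC12NBD in 25 mM Tris–HCl pH 7.5, 1% sodium cholate, ±50 µM compound. Intact cells treated 4 h with 50 µM compound before lysis and assay. Read-out HPLC-fluorescence.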

Test [6] has as its target T3, Ceramide glucosyltransferase (Homo sapiens) (UniProt Q16739).
T3 sequence (whole entry): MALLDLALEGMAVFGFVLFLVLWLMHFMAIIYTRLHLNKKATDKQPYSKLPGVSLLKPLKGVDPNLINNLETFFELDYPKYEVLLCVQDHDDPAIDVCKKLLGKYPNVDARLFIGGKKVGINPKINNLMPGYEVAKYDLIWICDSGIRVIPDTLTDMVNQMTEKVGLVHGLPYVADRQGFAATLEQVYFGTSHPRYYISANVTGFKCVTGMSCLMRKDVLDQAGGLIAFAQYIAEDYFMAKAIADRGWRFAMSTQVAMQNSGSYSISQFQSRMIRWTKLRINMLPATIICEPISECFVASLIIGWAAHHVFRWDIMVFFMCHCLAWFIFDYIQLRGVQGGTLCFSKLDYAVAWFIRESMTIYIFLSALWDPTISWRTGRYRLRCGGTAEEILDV
The test is described as follows: Inhibition of GlcCer synthase in human A549 cells using CerC6NBD as substrate preincubated for 24 hrs prior substrate addition measured after 3 hrs by HPLC-FD analysis. Format: cell-based.

Test [7] concerns the target Neutral ceramidase (Homo sapiens) (UniProt Q9NR71). The test is described as follows: Inhibition of nCDase using CerC12NBD as substrate after 1 hr by HPLC-FD analysis. In a few lines:
as §1

Test [8] concerns A549. The test is described as follows: Cytotoxicity against human A549 cells after 24 hrs by MTT assay. The class given is functional. Conditions: A549, 24 h, read-out: LD50 (the source's name).
Test [9] concerns A549. The test is described as follows: Effect on sphingolipidome in human A549 cells assessed as increase in dihydroceramide per 10^6 cells at 10 uM after 24 hrs by UPLC-TOF analysis relative to control (reference value: 6.5 +/- 0.42 pmol/10^6 cells). The class given is functional. Summed up: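 Cells incubated with compound at 10 µM, 24 h (A549) or 14 h (HCT116); lipids then extracted and profiled. Long-chain bases and phosphates were read by LC-MS/MS (positive electrospray, selected reaction monitoring, C17-dihydrosphingosine and C17-dihydrosphingosine-1-phosphate transitions monitored). Amounts expressed as pmol per 10⁶ cells. Mean ± SD of triplicates; unpaired two-tailed t-test versus control.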

The target of test [10] is T2, Acid ceramidase. The test is described as follows: Inhibition of aCDase using RBM14C12 as substrate after 1 hr by HPLC-FD analysis.

Each structure is given as a SMILES string. Activity calls are given as the source filed them. The calls are words filed in the database; no cut-off is given here.

Sequence of Neutral ceramidase (Homo sapiens) (Q9NR71 whole entry): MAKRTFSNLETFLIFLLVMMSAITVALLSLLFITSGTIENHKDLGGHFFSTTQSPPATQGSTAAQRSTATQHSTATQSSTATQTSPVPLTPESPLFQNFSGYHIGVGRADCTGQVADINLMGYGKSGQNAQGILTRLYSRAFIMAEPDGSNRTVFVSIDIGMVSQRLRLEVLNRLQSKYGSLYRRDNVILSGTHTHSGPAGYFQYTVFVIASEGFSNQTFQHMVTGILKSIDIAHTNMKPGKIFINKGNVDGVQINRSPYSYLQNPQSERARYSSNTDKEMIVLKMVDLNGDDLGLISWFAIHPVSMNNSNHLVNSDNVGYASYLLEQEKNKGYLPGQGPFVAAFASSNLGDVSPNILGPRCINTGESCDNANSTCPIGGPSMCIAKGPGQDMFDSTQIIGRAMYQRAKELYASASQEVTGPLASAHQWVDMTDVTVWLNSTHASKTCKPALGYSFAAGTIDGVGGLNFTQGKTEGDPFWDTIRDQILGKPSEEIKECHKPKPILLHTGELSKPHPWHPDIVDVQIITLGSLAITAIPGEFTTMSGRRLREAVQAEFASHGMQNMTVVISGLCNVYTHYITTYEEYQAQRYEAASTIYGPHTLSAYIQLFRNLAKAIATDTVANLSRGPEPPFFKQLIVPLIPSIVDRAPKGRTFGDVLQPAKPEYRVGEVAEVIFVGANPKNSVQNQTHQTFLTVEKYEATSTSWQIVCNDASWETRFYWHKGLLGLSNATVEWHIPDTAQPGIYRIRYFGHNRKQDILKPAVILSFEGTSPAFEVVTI

As to `CCCCCCCCCCCCCS/C=C/[C@H](CO)NC(=O)CCCCCCC`, the CC50 in test [1] was 28 µM; in [8], 19 µM. Further, the inhibition entry in test [2], in [3], in test [5], in test [6] and in test [7] was “inactive” throughout. The 50% inhibitory concentration (IC50) in test [4] and in [10] was 77 µM throughout. The Activity in [9] is 22.9 pmol.

With `CCCCCCCCCCCCCS/C=C/[C@H](CO)NC(=O)C(C)(C)C`, the CC50 in test [1] worked out at 30 µM; in test [8], 24 µM. Also, the inhibition result in [2], in [3], in test [5], in test [6] and in test [7] was “inactive” each time. The IC50 in test [4] and in test [10] was 51 µM throughout. For the same compound, in test [9], the Activity is 12.4 pmol.

As to `CCCCCCCCCCCCCS/C=C/[C@H](CO)NC(=O)c1ccc(C(C)(C)C)cc1`, the CC50 in [1] was found to be 81 µM; in test [8], 76 µM. The inhibition result in test [2], in [3], in [5], in [6] and in [7] was “inactive” throughout. The IC50 in test [4] and in test [10] was 315 µM in each case. The result in [9] was inactive.
